# KCNQ1 act = human KCNQ1 channel potentiation or activation; P51787; CHO-K1 KCNQ1, thallium flux FluxOR fluorescence; hits give high values; B-score at 10 µM; actives 0.35% (n = 310,000); AID 2648;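 active means fluorescence ratio B-score, a plate-corrected score, at least three library SD, with initial intensity B-score within 5 SD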
#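 assay system = KCNQ1-transfected CHO-K1 cells | medium = assay buffer with matched DMSO | probe or stimulus = depolarizing K+/Tl+ stimulus, K2SO4 and Tl2SO4 each 12.5 mM in 5x stock | dosing = single dose | incubation = dye 90 min, compound 20 min, room temperature | detection = kinetic FluxOR fluorescence, 10 s baseline plus 110 s post-stimulus | evaluation = ratio B score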
# KCNK3 block = human KCNK3 channel inhibition, primary screen; O14649; CHO-KCNK3 thallium flux, FluxOR fluorescence; hits give low values; B-score at 10 µM; actives 0.84% (n = 340,000); AID 602410;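 active means B-score under library mean minus 4 SD, starting fluorescence ratio at most library mean plus 5 SD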;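 further: more negative B-score means stronger inhibition of thallium flux through KCNK3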
# Target sequence (O14649 whole entry, looked up): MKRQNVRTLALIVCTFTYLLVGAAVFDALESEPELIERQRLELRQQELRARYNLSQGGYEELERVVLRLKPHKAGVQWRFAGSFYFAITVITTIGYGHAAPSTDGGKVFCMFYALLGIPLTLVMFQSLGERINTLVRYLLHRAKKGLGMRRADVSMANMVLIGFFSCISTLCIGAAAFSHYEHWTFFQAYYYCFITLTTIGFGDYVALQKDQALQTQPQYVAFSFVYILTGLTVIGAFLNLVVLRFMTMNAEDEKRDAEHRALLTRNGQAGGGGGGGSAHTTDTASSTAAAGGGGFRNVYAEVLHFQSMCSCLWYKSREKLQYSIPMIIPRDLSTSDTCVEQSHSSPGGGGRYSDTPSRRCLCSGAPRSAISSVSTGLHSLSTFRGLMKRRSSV
# hERG protect = shields human hERG channel from block by proarrhythmic agents | CHO-hERG, FluxOR thallium flux, dofetilide IC70 present | activation (rescue from dofetilide block), less the hit threshold, % at 10 µM | Q12809 | actives 0.51% (n = 310,000);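 active means activation above the mean of controls blocked by dofetilide plus 5 SD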;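 further: thallium influx through hERG after potassium depolarization seen as dye fluorescence rise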
# KCNK9 inh = blocks the human KCNK9 two-pore domain potassium channel; AID 488922; HEK293 KCNK9, FluxOR thallium flux fluorescence; hits give low values; actives 1.2% (n = 310,000); B-score at 10 µM; Q9NPC2;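 active means ratio B-score over 3 SD below the library mean, with starting fluorescence within 5 SD of its mean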;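 further: negative B-score means less thallium flux so channel inhibition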
# Target sequence (Q9NPC2 whole entry, looked up, the tested form may be a part): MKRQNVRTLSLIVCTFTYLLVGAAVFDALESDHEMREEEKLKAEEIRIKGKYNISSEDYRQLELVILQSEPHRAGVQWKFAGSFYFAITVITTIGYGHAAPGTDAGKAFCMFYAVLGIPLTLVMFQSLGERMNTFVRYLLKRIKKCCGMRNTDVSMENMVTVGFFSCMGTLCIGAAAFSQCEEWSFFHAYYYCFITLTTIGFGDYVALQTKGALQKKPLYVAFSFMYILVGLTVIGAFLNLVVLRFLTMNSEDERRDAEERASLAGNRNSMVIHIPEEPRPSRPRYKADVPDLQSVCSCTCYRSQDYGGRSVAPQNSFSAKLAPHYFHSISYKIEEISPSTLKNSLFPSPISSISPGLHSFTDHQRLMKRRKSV
# KCNQ1 block = human KCNQ1 channel inhibition; CHO-K1 KCNQ1, FluxOR thallium flux fluorescence; hits give high values; B-score at 10 µM; actives 1.3% (n = 310,000);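 active means compounds whose thallium flux B-score, printed positive for inhibition, exceeds three library SD while starting fluorescence stays within three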;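 further: channel opened by potassium depolarization with thallium stimulus after 20 min compound exposure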
# Kir21 block = blocks the mouse Kir2.1 inward-rectifier potassium channel; HEK293-Kir2.1, FluxOR thallium flux fluorescence; hits give low values; actives 0.85% (n = 310,000); P35561; AID 1672; B-score at 10 µM;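 active means fluorescence ratio B-score at or below minus 3 SD of library scores, with starting-brightness B-score within 2 SD, cut at about -4.2 in these data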;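 further: channel flux triggered by added potassium and thallium sulfate stimulus; B-score of peak minus minimum fluorescence over baseline after thallium stimulus; more negative B-score means stronger Kir2.1 block with less thallium influx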
# KCNQ1 inh valid = reconfirmed blocker of the human KCNQ1 potassium channel; KCNQ1 cell line, FluxOR thallium flux fluorescence; shares compounds with KCNQ1 block; inhibition, % at 10 µM; actives 93% (n = 1,600);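 active means primary screen active, with duplicate mean exceeding buffer control mean plus 3 SD of buffer wells, cut at about 28% in these data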
# CHO KCNQ1 ctr = KCNQ1 inhibitor counter-screen hit in parental CHO cells; shares compounds with KCNQ1 block; fluorescence ratio (Tl flux) at 10 µM; actives 21% (n = 1,600); AID 588366; parental CHO-K1, FluxOR thallium flux fluorescence ratio; hits give low values; zero means no signal rise above baseline;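 active means mean of duplicate thallium-flux fluorescence ratios in parental host cells more than 5 SD below the buffer control mean, cut at about 0.38 in these data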;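 further: ratio is peak minus minimum fluorescence divided by baseline fluorescence; actives read low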
# KCNQ1 APC inh = human KCNQ1 inhibition validated by electrophysiology; calls only at 10 µM; actives 20% (n = 490); AID 624120; KCNQ1-CHO cells, automated patch clamp current; shares compounds with KCNQ1 block;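 active means KCNQ1 current drop exceeding 3 SD of negative control wells, seen in both duplicate runs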;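 further: steady state current during a 2 s step from -80 to +40 mV; negative values mean current inhibition and positive values mean potentiation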
# KCNQ2 inh = KCNQ1 inhibitor that also blocks rat KCNQ2 channel; shares compounds with KCNQ1 block; KCNQ2 cells, FluxOR thallium flux fluorescence; inhibition, % at 10 µM; actives 71% (n = 1,600); AID 651746;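 active means mean percent inhibition of the KCNQ2 thallium signal more than 5 SD above the buffer-only control wells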;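 further: KCNQ2 expressed in CHO cells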
# KCNQ1 KCNE1 spec = human KCNQ1/KCNE1 inhibition in KCNQ1 specificity screen | inhibition, % at 10 µM | KCNQ1/KCNE1 cells, FluxOR thallium flux fluorescence | actives 77% (n = 1,600) | shares compounds with KCNQ1 block;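 active means mean percent inhibition of duplicate wells above the buffer-only control mean plus 3 SD of those controls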
# A number is an active result; 0 = inactive; - = no result given; + = active, no number. In the library only some 3.7% were active in any assay of this set; here they are far more common.
SMILES,KCNQ1 act,KCNK3 block,hERG protect,KCNK9 inh,KCNQ1 block,Kir21 block,KCNQ1 inh valid,CHO KCNQ1 ctr,KCNQ2 inh,KCNQ1 KCNE1 spec,others
COc1ccc(CN=Cc2[nH]c3ccc(Br)c(Cl)c3c2O)cc1,0,0,0,0,7,0,116,0.37,111%,92%,
Cc1ccc(SCC(=O)NC(=O)c2ccccc2Br)c(C)c1,-,0,-,-,-,-,-,-,-,-,
Nc1nc(Cl)cc(N2CCC(c3cc(-c4ccc(Cl)cc4Cl)n[nH]3)CC2)n1,0,0,0,0,6,0,136,0.37,113%,174%,
CC1CCCCC1NC(=S)Nc1ccc(SC(F)F)cc1 (stereo not drawn),0,0,0,0,7,0,66,0,0,40%,
CCOC(=O)c1c(NC(=O)CCCC(=O)O)sc2c1CCC2,0,0,0,0,0,0,-,-,-,-,
Cc1c(NS(=O)(=O)c2cccc(C(=O)NCc3cccc(Cl)c3)c2)c(=O)n(-c2ccccc2)n1C,-,0,-,-,-,-,-,-,-,-,
Cc1cc(C(=O)NC2CCCc3c2cnn3-c2cccc(C)c2C)n(C)n1 (stereo not drawn),0,0,0,0,16,0,84.5,0,60.0%,46.5%,
CN(CC(=O)NCCc1ccccc1)S(=O)(=O)c1ccc(Br)s1,0,0,0,0,0,0,-,-,-,-,
Cc1ccc(-c2nc3ccccc3nc2-c2ccccc2)cc1,0,0,0,0,15,0,88.5,0,108.0%,152.5%,KCNQ1 APC inh=+
COc1ccc2oc(C(=O)OCC(=O)Nc3ccc(C(=O)N(C)C)cc3)c(C)c2c1,0,0,0,0,0,0,-,-,-,-,
CCOC(=O)C1=C(C)NC(C)=C(C(=O)OCC)C1/C=C/c1ccccc1OC,0,0,0,0,0,0,-,-,-,-,
CN(C(=O)c1ccco1)c1nnc(C23CC4CC(CC(C4)C2)C3)s1,0,0,0,0,0,0,-,-,-,-,
Cc1cccc(NC(=O)c2ccc(C3SCC(=O)N3CCc3ccccc3)cc2)c1 (stereo not drawn),0,0,0,0,7,0,99,0,109%,82%,KCNQ1 APC inh=0
O=C(Nc1ccc(N2CCN(C(=O)c3ccco3)CC2)c(Cl)c1)c1cc2ccccc2o1,0,0,0,0,6,0,78,0,108%,142%,
CN(c1ccccc1)S(=O)(=O)c1ccc(C(=O)NCc2cccs2)cc1,0,0,0,0,0,0,-,-,-,-,
CC(NC(=O)Nc1nnc(C(F)(F)F)s1)(C(F)(F)F)C(F)(F)F,0,0,0,0,7,0,0,0,0,0,
COc1ccc(OCC(=O)Nc2nccs2)cc1,0,0,0,0,7,0,0,0,0,0,
Cc1onc(-c2ccccc2)c1C(=O)Nc1nc(-c2cc(F)ccc2F)cs1,0,0,0,0,0,0,-,-,-,-,
CN(C1CCCCC1)S(=O)(=O)c1ccc(NC(=O)c2ccc(Br)o2)cc1,0,0,0,-7.97,7,0,131.5,0,115.3%,193.0%,KCNQ1 APC inh=0
CC(C)(C)OC(=O)NCCCCCc1nnc(SCc2ccc(F)cc2)o1,0,0,0,0,0,0,-,-,-,-,
O=c1c2sc3nc(N4CCOCC4)c4c(c3c2ncn1CCc1ccccc1)CCCC4,0,0,0,0,9,0,102,0,92%,103%,KCNQ1 APC inh=0
S=C(NCCc1cccc(Cl)c1)NC1CCCCC1,0,0,0,0,8,0,64,0,74%,56%,
COc1ccc(C(c2c(O)ccc3ccccc23)N2CCOCC2)c(OC)c1 (stereo not drawn),0,0,0,0,7,0,113,0.35,108%,142%,
C[n+]1ccc(C(=O)Nc2ccccc2Cl)cc1,0,0,0,0,0,0,-,-,-,-,
CN(C)c1nc2c(c(=O)n(C)c(=O)n2C)n1Cc1ccccc1,0,0,0,0,0,0,-,-,-,-,
SMILES,KCNQ1 act,KCNK3 block,hERG protect,KCNK9 inh,KCNQ1 block,Kir21 block,KCNQ1 inh valid,CHO KCNQ1 ctr,KCNQ2 inh,KCNQ1 KCNE1 spec,others
COc1ccc(-c2csc3nc(C)nc(N4CCCCC4)c23)cc1OC,0,0,0,0,6,0,54,0,100%,87%,
O=C(Nc1nc(-c2ccccc2)c(C(=O)c2ccccc2)s1)c1ccc(S(=O)(=O)N2CCCCC2)cc1,0,0,0,0,8,0,83,0,0,112%,
O=C1OC(=O)c2cc([N+](=O)[O-])ccc21,-,0,-,-,-,-,-,-,-,-,
COn1c(=O)c(-c2ccc(C)cc2)[n+]([O-])c2ccccc21,0,0,0,0,0,0,-,-,-,-,
O=C(Nc1ccc(Cl)c(Cl)c1)c1ccncc1,0,0,0,0,0,0,-,-,-,-,
Cc1cc(OCC(=O)Nc2ccncc2)cc(C)c1Br,0,0,0,0,8,0,131,0,96%,0,KCNQ1 APC inh=0
O=C(CCN1C(=O)S/C(=C\c2ccccc2)C1=O)NC1CCS(=O)(=O)C1 (stereo not drawn),0,0,0,0,0,0,-,-,-,-,
CCOc1nc(Nc2ccc(OC)c(Cl)c2)nc(N2CCN(c3ccc(OC)cc3)CC2)n1,0,0,0,0,7,0,114,0,79%,144%,KCNQ1 APC inh=0
C/C(=C\C(=O)c1ccc(Cl)cc1Cl)N(C)C,0,0,0,0,0,0,-,-,-,-,
Cc1ccc(NC(=O)CSCC(=O)Nc2ccccc2N2CCCCC2)cc1,0,0,0,0,8,0,114.5,0,0,167.5%,KCNQ1 APC inh=+
Cn1cnnc1SCC(=O)NNC(=O)c1ccc([N+](=O)[O-])cc1,-,0,-,-,-,-,-,-,-,-,
COc1cccc(NC(=O)COc2cc(O)c3c(c2)OC(C)(C)CC3=O)c1,0,0,0,0,7,0,49.0,0,78.3%,69.5%,
CC(=O)c1c(C)[nH]c(C(=O)OCC(=O)NCc2cccs2)c1C,-,0,-,-,-,-,-,-,-,-,
CN1/C(=C\C=Nc2cc(S(=O)(=O)N3CCOCC3)ccc2N2CCOCC2)C(C)(C)c2ccccc21,0,0,0,0,0,0,-,-,-,-,
O=C(NC12CC3CC(CC(C3)C1)C2)c1ccc(-c2ccc(Cl)cc2)o1,0,0,0,0,0,0,-,-,-,-,
C=C1[C@H](C)CN[C@H]1CCO,-,0,-,-,-,-,-,-,-,-,

# Screens: PubChem, Johns Hopkins Ion Channel Center
